In the library only some 3.7% were active in any assay of this set; here they are far more common.
NS3 helicase inh = HCV NS3 helicase inhibition. NS3 helicase DNA unwinding, Cy5 molecular beacon fluorescence. inhibition, % at 10.9 µM. 290,000 tested, 0.56% active. AID 1800;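 active = inhibition above the mean of all tested compounds plus 3 SD, set per campaign, cut at about 35% in these data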;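 also: 0% = DMSO wells and 100% = thioflavine S control wells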
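Measured by: Cy5 fluorescence, 0 and 60 min reads / Assay system: NS3 helicase fragment of HCV / Control set: low DMSO, high thioflavine S at 110 µM / Times: 1 h reaction at 25 °C, ATP-initiated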
core dimer inh = blocks dimerization of HCV core protein; AID 1899; inhibition, % at 5 µM; 300,000 tested, 0.33% active; TR-FRET GST/Flag-core106 dimerization, 1536-well;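 active = inhibition above the mean of all tested compounds plus 3 SD, set per screening campaign, cut at about 45% in these data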
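System: GST-tagged and Flag-tagged HCV core protein residues 1-106 / Input: core106 proteins, GST 13.5 nM and Flag 17 nM / Buffer or medium: KF-containing HEPES buffer, pH 7.45, DTT, CHAPS, BSA / Probe or stimulus: Eu-anti-GST and XL665-anti-Flag labelled anti-tag antibodies / Schedule: 4 h, 22.5 °C incubation / Technique: TR-FRET 671 and 617 nm emission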
TAAR1 ag = human TAAR1 agonism. Q96RJ0. CHO RD-HGA16 TAAR1, Fluo-8 calcium fluorescence; vehicle wells 0%, saturating PEA agonist 100%. activation, % at 3 µM. 360,000 tested, 0.99% active. AID 624467;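 active = activation above the mean activation of all test compounds in the run plus 3 SD, cut at about 38% in these data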
Target sequence (Q96RJ0 whole entry, looked up): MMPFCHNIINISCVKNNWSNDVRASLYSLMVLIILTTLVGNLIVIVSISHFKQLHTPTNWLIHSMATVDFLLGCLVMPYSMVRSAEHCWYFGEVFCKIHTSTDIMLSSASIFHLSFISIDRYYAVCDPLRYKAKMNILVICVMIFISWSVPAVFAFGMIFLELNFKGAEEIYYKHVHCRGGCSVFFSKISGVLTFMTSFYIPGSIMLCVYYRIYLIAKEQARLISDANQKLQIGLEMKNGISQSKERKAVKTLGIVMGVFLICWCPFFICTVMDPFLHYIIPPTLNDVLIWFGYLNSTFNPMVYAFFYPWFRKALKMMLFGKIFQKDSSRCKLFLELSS
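Assay system – CHO-derived RD-HGA16 cells with stable Gα16 and human TAAR1 · Compound dosing – one-point dosing at 3 µM (nominal) · Incubation – 17-24 h seeding, 75 min 37 °C dye, 30 min RT · Measured by – kinetic Fluo-8 calcium fluorescence · Control set – DMSO vehicle as 0%, PEA at EC100 as 100% · Repeats – single well for each compound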
rCAG binder = r(CAG) repeat RNA binding | TO-PRO-1 dye displacement fluorescence | inhibition, % at 3 µM | 370,000 tested, 1.3% active;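 active = inhibition above the plate cutoff, the mean of all test compounds on that plate plus 3 SD, cut at about 35% in these data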;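 also: 0% = DMSO alone and 100% = 100 µM mitoxantrone as full dye displacement; higher means more dye released from RNA so lower well fluorescence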
TAAR1 antagonist = antagonists of human TAAR1 | CHO RD-HGA16 TAAR1, Fluo-8 calcium fluorescence, antagonist | inhibition, % at 3 µM | 360,000 tested, 1.5% active;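 active = inhibition above a per-plate cutoff, the mean inhibition of test compounds on that plate plus 3 SD, cut at about 49% in these data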;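 also: 0% = DMSO plus EC80 beta-PEA response and 100% = DMSO alone without agonist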
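Test system – hTAAR1-expressing CHO RD-HGA16 cells, Gα16-coupled · Also added – β-PEA at EC80 concentration, post-compound challenge · Compound – 3 µM, single point · Incubation – dye loading 75 min at 37 °C, then 30 min room temperature · Measured by – Fluo-8 intracellular calcium dye fluorescence, real-time kinetic reads · Benchmarks – vehicle and agonist controls · Replicates – singlicate, one well per test compound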
rCAG binder conf = r(CAG) RNA repeat binding, confirmation; shares compounds with rCAG binder; TO-PRO-1 dye displacement fluorescence; inhibition, % at 3 µM; 4,300 tested, 70% active;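 active = inhibition above a per-plate cutoff, the mean inhibition of sample wells plus 3 SD, cut at about 35% in these data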;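 also: loss of TO-PRO-1 fluorescence as compound displaces dye from 1x1 AA loop RNA; 0% = DMSO only wells and 100% = 100 µM mitoxantrone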
dCAG dye counter = DNA CAG dye complex inhibition counter-screen; shares compounds with rCAG binder; d(CAG) DNA oligo TO-PRO-1 dye displacement, fluorescence; inhibition, % at 3 µM; 4,300 tested, 94% active; AID 652068;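 active = inhibition above its plate's cutoff, the mean test-well inhibition plus 3 SD, cut at about 4.8% in these data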;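 also: 0% = DNA dye mix with DMSO and 100% = 100 µM mitoxantrone; hits displace the dye from DNA and so lower well fluorescence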
DNA CAG DR = disrupts DNA CAG TO-PRO-1 complex in dose response; 250 tested, 20% active; DNA CAG/GTC duplex TO-PRO-1 dye displacement fluorescence; IC50, µM; shares compounds with rCAG binder; in the data active = IC50 below about 10 µM
* hit, by the source's call; nt = not tested or not shown.

SMILES | NS3 helicase inh | core dimer inh | TAAR1 ag | rCAG binder | TAAR1 antagonist | rCAG binder conf | dCAG dye counter | others
O=C(O)c1ccccc1NS(=O)(=O)c1ccc(NN=Cc2ccccc2F)c([N+](=O)[O-])c1 | nt | nt | 9 | 84* | 11 | 92* | 72*
CCOC(=O)CC[C@@H]1CC[C@]2(CCCN(C(=O)c3ccno3)C2)O1 | nt | nt | nt | 0 | nt | nt | nt
S=c1[nH]nc(-c2ccccc2)n1/N=C/c1cccc(Br)c1 | 0 | 8 | 2 | 33 | 6 | nt | nt
O=C(CNC(=O)c1ccc(-c2ccccc2)cc1)Nc1ccc(S(=O)(=O)Nc2ncccn2)cc1 | -4 | 4 | 1 | 38* | -22 | 29 | 10*
CCOC(=O)N1CCN(C(=O)C[C@H]2C[C@@]3(C(=O)OC)C(=C[C@H](COCc4ccccc4)O[C@@H]3C)N(Cc3cccc4ccccc34)C2=O)CC1 | nt | nt | nt | 12 | nt | nt | nt
CCCCCCCCOC(=O)c1cc([N+](=O)[O-])c(Sc2ncnc3nc[nH]c23)c([N+](=O)[O-])c1 | nt | nt | 4 | 38* | 0 | 40* | 19*
Nc1nc(SCc2nnc(SCC(=O)O)n2-c2ccccc2)nc2sc3c(c12)CCCC3 | 11 | 3 | 7 | 61* | 7 | 69* | 23* | DNA CAG DR=>30
COc1cccc(C(=O)n2ccc3ccc(-c4ccc5ccn(Cc6ccccc6)c5c4)cc32)c1 | nt | nt | nt | 16 | nt | nt | nt
Cc1c(N/N=C(\C#N)C(=O)c2ccc(Cl)cc2)c(=O)n(-c2ccccc2)n1C | 19 | 1 | 13 | 37* | 9 | 32 | 10*
N#C/C(=C(/O)COC(=O)c1ccc(O)cc1)c1nc2ccccc2[nH]1 | -3 | -2 | 0 | 2 | -9 | nt | nt
COc1ccc(Cl)cc1NC(=S)NNC(=O)C1(C)CC1(Cl)Cl (stereo not drawn) | 5 | 10 | 4 | 43* | 20 | 25 | 5.5*
CCCSc1nnc(N2C(=O)C(O)=C(C(=O)c3ccco3)C2c2ccccc2F)s1 (stereo not drawn) | 17 | -7 | -1 | 48* | -1 | 41* | 11*
COc1ccc(OC)c(S(=O)(=O)N(CC(=O)NC2CCC(C)CC2)c2cc(C)cc(C)c2)c1 (stereo not drawn) | nt | nt | nt | 3 | nt | nt | nt
CCOC(=O)c1c(C)[nH]c(C(=O)/C(C#N)=C/c2ccc(OC(F)F)c(OC)c2)c1C | 14 | 5 | 4 | 15 | -31 | nt | nt
COCCNC(=S)N(C)[C@H]1C[C@H]2c3[nH]c4c(-c5ccc6c(c5)OCO6)cccc4c3CCN2C[C@H]1[C@H](C)O | nt | nt | nt | 9 | nt | nt | nt
COCC(=O)Nc1ccc(S(=O)(=O)Nc2onc(C)c2C)cc1 | nt | nt | 2 | 2 | -15 | nt | nt
CC(=O)NS(=O)(=O)c1ccc(NC(=O)c2cccc(S(=O)(=O)N3CCc4ccccc43)c2)cc1 | -3 | 2 | 0 | 42* | -13 | 40* | 13*
COC(=O)c1scc(C#N)c1N/N=C(\C#N)S(=O)(=O)c1ccc(Cl)cc1 | -5 | 4 | 5 | 41* | 3 | 66* | 21*
Cc1onc(-c2ccccc2)c1C(=O)N1CCN(C(=O)C(=O)c2cccc(C(F)(F)F)c2)CC1 | nt | nt | 4 | -1 | 9 | nt | nt
O=S(=O)(CC1NCc2cc(F)ccc21)NC1CCCC1 (stereo not drawn) | nt | nt | nt | 9 | nt | nt | nt
O=C(Nc1cc(C(=O)Nc2ccccc2C(=O)O)cc(C(=O)Nc2ccccc2C(=O)O)c1)c1ccccc1 | 10 | 42 | -2 | 77* | -52 | 86* | 61*
COc1ccc(Cn2cc(CN3[C@@H](C)COc4cc(Br)ccc4S3(=O)=O)nn2)cc1 | nt | nt | nt | 2 | nt | nt | nt
Nc1nonc1N/N=C/c1c(O)ccc2ccccc12 | 10 | -20 | 16 | 40* | 17 | 20 | 15*
O=C(C1CCCN1S(=O)(=O)c1ccc(Cl)s1)N1CCN(c2ccccc2)CC1 (stereo not drawn) | nt | nt | nt | 6 | nt | nt | nt
O=C(NNC(=O)C1CCCCC1)c1ccco1 | 4 | 1 | 7 | -2 | 14 | nt | nt
SMILES | NS3 helicase inh | core dimer inh | TAAR1 ag | rCAG binder | TAAR1 antagonist | rCAG binder conf | dCAG dye counter | others
COc1ccc(-n2c(C)cc(/C=C3\SC(=S)NC3=O)c2C)cc1 | 14 | -32 | 0 | 14 | 1 | nt | nt
COC(=O)[C@]1(Cc2ccccc2)NC=C(C(=O)c2ccc(F)cc2)[C@@H]1c1ccccc1 | nt | nt | 1 | 2 | 4 | nt | nt
COc1ccc(C2=NN(c3ccccc3)C(c3cn(CCC(=O)O)nc3-c3ccccc3)C2)cc1 (stereo not drawn) | -34 | 19 | 7 | 39* | 10 | 46* | 12*
COC(=O)C[C@H]1CC[C@H]2[C@@H](COc3ccc(NC(=O)Nc4ccccc4)cc3C(=O)N2C)O1 | nt | nt | nt | 1 | nt | nt | nt
N=C1/C(=C/c2cccs2)C(=O)N=C2SN=C(SCc3ccccc3)N12 | 18 | 1 | 6 | 75* | 16 | 82* | 50*
CCN(Cc1cn(CC2CCCCC2)nn1)S(=O)(=O)c1ccccc1Br | nt | nt | nt | -2 | nt | nt | nt
COc1ccc(/C=C2\SC(=Nc3ccccc3Cl)NC2=O)c(OC)c1 | nt | nt | -2 | 39* | 31 | 46* | 13*
CN[C@H]1C[C@H]2c3[nH]c4cccc(-c5cccc(C)c5)c4c3CCN2C(=O)[C@H]1[C@H](C)O | nt | nt | nt | 5 | nt | nt | nt
COc1cccc(NC(=O)CN(C)C(=O)c2cn(-c3ccccc3)nc2-c2cccnc2)c1 | nt | nt | 12 | 2 | 44 | nt | nt
Cc1ccc(S(=O)(=O)Nc2nc(C)c(C(=O)Nc3ccccc3)s2)cc1 | 18 | 5 | -1 | 36* | 1 | 19 | 2
COC(=O)[C@]12C[C@H](CC(=O)NCC34CC5CC(CC(C5)C3)C4)C(=O)N(CCc3ccc(OC)c(OC)c3)C1=C[C@H](C(C)C)O[C@@H]2C1CC1 | nt | nt | nt | 6 | nt | nt | nt
CCCCNC(=O)c1onc(CSc2cccc(OCC)c2)c1C(=O)O | 20 | -4 | 6 | 45* | 3 | 20 | 1
O=C(O)c1ccccc1NS(=O)(=O)c1cccc(-n2sc3ccccc3c2=O)c1 | 4 | -2 | 16 | 72* | -7 | 74* | 34* | DNA CAG DR=7.2*
CCOC(=O)c1ccc(N2NC(=O)/C(=C/c3ccc(OC(=O)c4ccco4)c(OC)c3)C2=O)cc1 | 29 | 8 | 0 | 84* | 0 | 90* | 66*
CCCCNC(=O)c1nc(C2CCN(S(=O)(=O)c3csc(C(=O)O)c3)CC2)oc1-c1ccccc1 | nt | nt | 0 | 44* | -20 | 39* | 11* | DNA CAG DR=>30
Cc1onc(-c2ccccc2Cl)c1C(=O)Nc1nnc(-c2cccc([N+](=O)[O-])c2)s1 | 12 | 17 | 20 | 42* | 20 | 34 | 7.4*

Screening results (PubChem BioAssay)
